Active and inactive are the calls of the source.
What was measured:
[1] = tested on: Nucleic Acid; test: Binding affinity to VEGF quadruplex DNA in human A549 cells assessed as downregulation of VEGF121 mRNA expression after 24 hrs by semi-quantitative RT-PCR analysis; format: cell-based
Summary of the method: (§1)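 A549 cells (3.0 × 10^5) exposed to a range of compound concentrations for 24 h; total RNA reverse-transcribed and cDNA amplified with gene-specific primers at a cycle number chosen per gene for linear signal. VEGF bands quantified by densitometry, normalized to GAPDH; three separate experiments.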

[2] = tested on: A549; test: Cytotoxicity against human A549 cells assessed as cell viability after 72 hrs by SRB assay; format: functional, cell-based; details: A549, 72 h
Summary of the method: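 Sulforhodamine B colorimetric assay on A549 cells. IC50 derived from the concentration versus percent growth inhibition curve. Mean ± standard deviation of three independent experiments, each in triplicate.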

[3] = Solubility of the compound in Tris-HCl buffer at 40 uM at pH 7.4 after 1 to 72 hrs by spectroscopic analysis in presence of salmon sperm DNA duplex; format: physicochemical; details: pH 7.4, 40 µM
Summary of the method: (§2)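 Visible absorbance spectra of compound (40 µM) in 10 mM Tris-HCl pH 7.4 with 100 mM KCl, without DNA, with preformed VEGF quadruplex (20 µM V32G), or with salmon sperm duplex DNA matched in absorbance to the quadruplex; recorded at 0, 8 and 72 h incubation.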

[4] = tested on: A549; test: Downregulation of GAPDH mRNA expression in human A549 cells at 0.75 to 6 uM after 24 hrs by semi-quantitative RT-PCR analysis; format: functional, cell-based
Summary of the method: (§3)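 A549 cells (3.0 × 10^5) treated 24 h at graded compound concentrations; RNA reverse-transcribed and GAPDH cDNA amplified by gene-specific PCR at a cycle number chosen for linear signal, with band intensity by semi-quantitative gel read-out.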

[5] = tested on: Nucleic Acid; test: Binding affinity to VEGF quadruplex DNA in human A549 cells assessed as downregulation of VEGF protein level at 3.1 to 50 uM after 24 hrs by Western blot analysis; format: cell-based
Summary of the method: (§4)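 A549 cells (3.0 × 10^5) exposed to a range of compound concentrations for 24 h. Lysate proteins separated by SDS-PAGE and blotted with rabbit polyclonal VEGF antibody, then HRP-conjugated goat anti-rabbit IgG. Top concentrations chosen from cytotoxicity data.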

[6] = tested on: A549; test: Downregulation of COX2 mRNA expression in human A549 cells at 0.75 to 6 uM after 24 hrs by semi-quantitative RT-PCR analysis; format: functional, cell-based
[7] = Solubility of the compound in Tris-HCl buffer at 40 uM at pH 7.4 after 1 to 72 hrs by spectroscopic analysis in absence of DNA; format: physicochemical; details: pH 7.4, 40 µM
Summary of the method: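 Compound at 40 µM in 10 mM Tris-HCl pH 7.4 with 100 mM KCl, without DNA. Visible absorbance spectra recorded at 0, 8 and 72 h.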

[8] = tested on: A549; test: Downregulation of Max mRNA expression in human A549 cells at 0.75 to 6 uM after 24 hrs by semi-quantitative RT-PCR analysis; format: functional, cell-based
[9] = tested on: Nucleic Acid; test: Binding affinity to VEGF quadruplex DNA in human A549 cells assessed as downregulation of VEGF165 mRNA expression after 24 hrs by semi-quantitative RT-PCR analysis; format: cell-based; summary of the method: as §1
[10] = tested on: Nucleic Acid; test: Binding affinity to VEGF V32G-G-quadruplex DNA at 1 to 32 uM after 10 hrs by polyacrylamide electrophoresis; format: nucleic-acid assay
Summary of the method: (§5)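 Duplex/G-quadruplex competition: FAM-labelled G-rich strand V32G (2 µM) plus complementary C-rich strand (2 µM) with twofold-diluted compound in Tris-HCl pH 7.4, 100 mM KCl; denatured 95 °C 5 min, slow-cooled to 55 °C and held 10 h, then rapidly cooled to 4 °C. Products resolved on 16% native PAGE containing 50 mM KCl (4 °C, 350 V, 10 h); duplex vs monomeric quadruplex bands imaged.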

[11] = tested on: Nucleic Acid; test: Binding affinity to c-Myc quadruplex DNA in human A549 cells assessed as downregulation of c-Myc mRNA expression after 24 hrs by semi-quantitative RT-PCR analysis; format: cell-based
[12] = tested on: Nucleic Acid; test: Binding affinity to VEGF quadruplex DNA in human A549 cells assessed as downregulation of VEGF mRNA expression after 24 hrs by semi-quantitative RT-PCR analysis; format: cell-based; summary of the method: as §1
[13] = tested on: Nucleic Acid; test: Binding affinity to VEGF VT-66-G-quadruplex DNA after 30 mins by DNA polymerase stop assay; format: nucleic-acid assay
Summary of the method: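 Polymerase stop: compound (twofold dilution) with template VT-66 (100 nM) and FAM-labelled primer P16 (100 nM) in 10 mM Tris-HCl pH 7.4, denatured 95 °C 5 min, slow-cooled to 37 °C. Extension started with dNTPs, 3 mM MgCl2 and Klenow fragment (1 unit), 37 °C 30 min. Resolved on 12% denaturing PAGE; stopped/(stopped+full-length) ratio plotted against concentration.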

[14] = Solubility of the compound in Tris-HCl buffer at 40 uM at pH 7.4 after 1 to 72 hrs by spectroscopic analysis in presence of VEGF quadruplex; format: physicochemical; details: pH 7.4, 40 µM; summary of the method: as §2
[15] = tested on: Nucleic Acid; test: Binding affinity to VEGF quadruplex DNA in human A549 cells assessed as downregulation of VEGF protein level at 0.2 to 2.8 uM after 24 hrs by Western blot analysis; format: cell-based; summary of the method: as §4
[16] = tested on: Nucleic Acid; test: Binding affinity to Bcl2 quadruplex DNA in human A549 cells assessed as downregulation of Bcl2 mRNA expression in human A549 cells after 24 hrs by semi-quantitative RT-PCR analysis; format: cell-based
[17] = tested on: Nucleic Acid; test: Binding affinity to VEGF quadruplex DNA in human A549 cells assessed as downregulation of VEGF protein level after 24 hrs by Western blot analysis; format: cell-based
Summary of the method: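 A549 cells (3.0 × 10^5) treated with a range of compound concentrations for 24 h; lysate proteins separated by SDS-PAGE and blotted with rabbit polyclonal anti-VEGF, detected with HRP-conjugated goat anti-rabbit IgG.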

[18] = tested on: A549; test: Downregulation of GAPDH mRNA expression in human A549 cells at 3 to 24 uM after 24 hrs by semi-quantitative RT-PCR analysis; format: functional, cell-based; summary of the method: as §3
[19] = tested on: Nucleic Acid; test: Binding affinity to VEGF quadruplex DNA at 40 uM after 1 to 72 hrs by spectroscopic analysis; format: nucleic-acid assay; summary of the method: as §2
[20] = tested on: A549; test: Downregulation of COX2 mRNA expression in human A549 cells at 3 to 24 uM after 24 hrs by semi-quantitative RT-PCR analysis; format: functional, cell-based
[21] = tested on: A549; test: Downregulation of Max mRNA expression in human A549 cells at 3 to 24 uM after 24 hrs by semi-quantitative RT-PCR analysis; format: functional, cell-based
[22] = tested on: Nucleic Acid; test: Binding affinity to VEGF quadruplex DNA in human MCF7 cells assessed as downregulation of VEGF mRNA expression at 0.75 to 6 uM after 24 hrs by semi-quantitative RT-PCR analysis; format: cell-based
[23] = tested on: HeLa; test: Cytotoxicity against human HeLa cells assessed as cell viability after 72 hrs by SRB assay; format: functional, cell-based
[24] = tested on: Nucleic Acid; test: Binding affinity to VEGF V32G-G-quadruplex DNA after 10 hrs by polyacrylamide electrophoresis; format: nucleic-acid assay; summary of the method: as §5
[25] = Solubility of the compound in Tris-HCl buffer at 40 uM at pH 7.4 after 72 hrs by spectroscopic analysis in absence of DNA; format: physicochemical; details: pH 7.4, 72 h; summary of the method: as §2
[26] = tested on: MCF7; test: Cytotoxicity against human MCF7 cells assessed as cell viability after 72 hrs by SRB assay; format: functional, cell-based; details: MCF7, 72 h
[27] = tested on: Nucleic Acid; test: Binding affinity to VEGF quadruplex DNA in human HCT15 cells assessed as downregulation of VEGF mRNA expression at 0.75 to 6 uM after 24 hrs by semi-quantitative RT-PCR analysis; format: cell-based; details: HCT-15
[28] = tested on: HCT-15; test: Cytotoxicity against human HCT15 cells assessed as cell viability after 72 hrs by SRB assay; format: functional, cell-based; details: HCT-15, 72 h
[29] = tested on: Nucleic Acid; test: Binding affinity to VEGF quadruplex DNA in human HeLa cells assessed as downregulation of VEGF mRNA expression at 0.75 to 6 uM after 24 hrs by semi-quantitative RT-PCR analysis; format: cell-based
[30] = tested on: Nucleic Acid; test: Binding affinity to VEGF V32G-double stranded DNA at 1 to 32 uM after 10 hrs by polyacrylamide electrophoresis; format: nucleic-acid assay
Summary of the method: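 FAM-labeled VEGF G-rich strand (V32G, 2 µM) plus complementary C-rich strand (2 µM) with twofold-diluted compound in Tris-HCl pH 7.4, 100 mM KCl. Denatured 95 °C 5 min, slow-cooled to 55 °C, held 10 h, then rapidly cooled to 4 °C. Separated on 16% native PAGE with 50 mM KCl (4 °C, 350 V, 10 h); duplex vs monomeric quadruplex bands imaged.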

[31] = Inhibition of DNA polymerase at > 1 uM
Summary of the method: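 Klenow polymerase stop assay. Template VT-66 (100 nM) and FAM-primer P16 (100 nM) with twofold-diluted compound in 10 mM Tris-HCl pH 7.4, denatured 95 °C 5 min, slow-cooled to 37 °C. Extension started with dNTPs, 3 mM MgCl2 and Klenow fragment (1 unit), 37 °C 30 min. Products on 12% denaturing PAGE; stopped/total extended ratio plotted.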

[32] = tested on: Nucleic Acid; test: Binding affinity to VEGF quadruplex DNA in human A549 cells assessed as downregulation of VEGF121 mRNA expression at 50 uM after 24 hrs by semi-quantitative RT-PCR analysis; format: cell-based
Summary of the method: (§6)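 A549 cells (3.0 × 10^5) treated 24 h. Total RNA extracted and reverse-transcribed; cDNA amplified with gene-specific primers, with cycle number set so that product intensity tracks cDNA amount. Both VEGF bands quantified by scan densitometry and normalised to GAPDH; three separate experiments.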

[33] = tested on: Nucleic Acid; test: Binding affinity to VEGF quadruplex DNA in human A549 cells assessed as downregulation of VEGF165 mRNA expression at 50 uM after 24 hrs by semi-quantitative RT-PCR analysis; format: cell-based; summary of the method: as §6

CC[N+](C)(CC)CCN1C(=O)c2ccc3c4cccc5cccc(c6ccc(c2c36)C1=O)c54.Cc1ccc(S(=O)(=O)[O-])cc1
soluble: solubility [3] | solubility [14]
Insoluble: solubility [7]
active: Activity [1] Dose-dependent effect | Activity [9] Dose-dependent effect | Activity [10] | Activity [11] Dose-dependent effect | Activity [12] Dose-dependent effect | Activity [13] Dose-dependent effect | Activity [16] Dose-dependent effect
inactive: Activity [4] | Activity [5] | Activity [6] | Activity [8] | Activity [15]
3.2 µM: IC50 [2]

O=C1c2ccc3c4ccc5c6c(ccc(c7ccc(c2c37)C(=O)N1CCN1CCCCC1)c64)C(=O)N(CCN1CCCCC1)C5=O
inactive: Activity [18] | Activity [20] | Activity [21]
active: Activity [1] Dose-dependent effect | Activity [9] Dose-dependent effect | Activity [10] | Activity [11] Dose-dependent effect | Activity [17] Dose-dependent effect | Activity [12] Dose-dependent effect | Activity [13] Dose-dependent effect | Activity [19] | Activity [16] Dose-dependent effect
Insoluble: solubility [7]
52.4 µM: IC50 [2]
soluble: solubility [3] | solubility [14]

CCN(CC)CCN1C(=O)c2ccc3c4cccc5c(N6CCNCC6)ccc(c6ccc(c2c36)C1=O)c54
inactive: Activity [4] | Activity [6] | Activity [8] | Activity [19]
4 µM: IC50 [2]
5.5 µM: IC50 [26]
3 µM: IC50 [23]
4.7 µM: IC50 [28]
active: Activity [1] Dose-dependent effect | Activity [22] | Activity [9] Dose-dependent effect | Activity [11] Dose-dependent effect | Activity [17] Dose-dependent effect | Activity [12] Dose-dependent effect | Activity [13] Dose-dependent effect | Activity [24] | Activity [27] | Activity [16] Dose-dependent effect | Activity [29]
soluble: solubility [3] | solubility [14] | solubility [25]

C[n+]1ccc(-c2c3nc(c(-c4cc[n+](C)cc4)c4ccc([nH]4)c(-c4cc[n+](C)cc4)c4ccc([nH]4)c(-c4cc[n+](C)cc4)c4nc2C=C4)C=C3)cc1 [TMPYP4]
inactive: Activity [5] | Activity [32] | Activity [15] | Activity [33]
43.1 µM: IC50 [2]
active: Activity [30] | Activity [13] Dose-dependent effect | inhibition [31]
